Active and inactive are the calls of the source. The rule behind the calls is not given here.
What was measured:
[1] = biological target: DCN1-like protein 1 (Homo sapiens, UniProt Q96GG9); assay: Binding affinity to N-terminal GST tagged recombinant human DCN1 (58 to 259 residues) expressed in Escherichia coli BL21(DE3) assessed as reduction in DCN1-FAM-labelled N-terminal acetylated UBE2M (1 to 21 residues) protein-protein interaction after 30 mins by HTRF assay
[2] = tested on: PC-9; assay: Effect on HO-1 accumulation in human PC9 cells transfected with DCN1 siRNA3 by densitometric method; format: functional, cell-based
Outline: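 H1975 or PC9 cells seeded in 6-well plates for 16-24h, transfected with DCN1 siRNA#3 by lipofection, with or without compound, and collected three days later. Western blot for Cullin3, DCN1, NRF2, HO-1 and NQO1, with densitometry normalized to GAPDH. Three individual experiments, means ± SD.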

[3] = tested on: KYSE-70 cell line; assay: Antiproliferative activity against human KYSE-70 after 72 hrs by MTT assay; format: functional, cell-based; settings: KYSE-70, 72 h
Outline: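 MTT viability assay: cells seeded at 2~5×10^3 per well, exposed to serial dilutions of compound for 72h, then MTT (5 mg/mL in PBS) added for 4h at 37°C. Formazan dissolved in DMSO and read at 490nm. IC50 reported as mean ± SD of three independent experiments.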

[4] = tested on: PC-9; assay: Induction of apoptosis in human PC9 cells assessed as early apoptotic cells at 5 uM after 48 hrs by Annexin V-FITC/propidium iodide staining based flow cytometry (reference value: 1.36%); format: functional
Outline: (§1)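 PC9 cells seeded in 6-well plates (1~2×10^6 cells/mL), incubated overnight, then exposed to 0, 2.5, 5 or 10µM compound for 48h. Harvested cells stained with Annexin-V-FITC/PI for 30 min and analysed by flow cytometry. Three individual experiments; means ± SD.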

[5] = tested on: PC-9; assay: Induction of apoptosis in human PC9 cells assessed as early apoptotic cells at 10 uM after 48 hrs by Annexin V-FITC/propidium iodide staining based flow cytometry (reference value: 1.36%); format: functional; outline: as §1

Sequence of DCN1-like protein 1 (Q96GG9 whole entry, the tested form may be a part): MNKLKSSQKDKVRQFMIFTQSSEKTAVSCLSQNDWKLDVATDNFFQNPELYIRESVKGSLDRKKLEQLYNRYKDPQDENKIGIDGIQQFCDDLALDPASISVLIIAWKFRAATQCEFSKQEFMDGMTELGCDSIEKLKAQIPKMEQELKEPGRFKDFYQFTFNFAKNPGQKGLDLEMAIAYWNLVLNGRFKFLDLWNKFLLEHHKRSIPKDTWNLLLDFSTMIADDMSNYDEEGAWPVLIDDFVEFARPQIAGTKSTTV

With `C#CCSc1nc(Sc2nccs2)c(C#N)c(-c2ccc(C)cc2)n1` the IC50 [1] was 15.7 nM, the Ki [1] was 13.7 nM and the Activity [2] was “inactive”. For the same compound, the IC50 [3] was 4300 nM, the Activity [4] was 8.15% and the Activity [5] was 1.97%.
